biological target: T1, OR2W1 (Homo sapiens) (UniProt Q9Y3N9); settings: stereoisomer not certain
T1 sequence (whole entry): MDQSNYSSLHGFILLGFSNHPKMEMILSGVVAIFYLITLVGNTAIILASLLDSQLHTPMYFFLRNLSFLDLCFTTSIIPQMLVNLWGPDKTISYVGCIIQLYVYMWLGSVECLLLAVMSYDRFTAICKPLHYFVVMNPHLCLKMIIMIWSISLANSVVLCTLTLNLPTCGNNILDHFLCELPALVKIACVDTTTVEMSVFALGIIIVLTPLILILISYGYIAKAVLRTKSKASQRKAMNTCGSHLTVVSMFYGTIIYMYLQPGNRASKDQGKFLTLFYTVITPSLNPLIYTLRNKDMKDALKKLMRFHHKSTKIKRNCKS
Summary of the method: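 Whether a receptor–molecule pair is responsive (active) rests on the original authors' judgment that its measured signal was statistically different from baseline. Pairs without that judgment are non-responsive (inactive). Sources used varied assay methods, commonly transient luciferase assays in mammalian cell lines.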
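Note: active if original authors judged signal statistically different from baseline.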

Row | Structure (SMILES) | odorant receptor agonist call
1 | CCC(C)C(=O)OC (centres undefined) | inactive
2 | CCC(=O)O | inactive
3 | CCC(=O)C(C)S (centres undefined) | inactive
4 | CC(=O)OCc1ccccc1 | active
5 | CC(=O)C=CC1=C(C)CCCC1(C)C | inactive
6 | CC12CCC(CC1=O)C2(C)C (centres undefined) | inactive
7 | COc1ccc2ccc(=O)oc2c1 | inactive
8 | CCCCC(CC)CCC(=O)O (centres undefined) | inactive
9 | CCC(C)CCC(=O)[O-] (centres undefined) | active
10 | CCCC(C)=O | inactive
11 | OCc1ccccc1 | inactive
12 | COc1cccc(OC)c1O | inactive
13 | CSSSC | active
14 | COc1nccnc1CC(C)C | inactive
15 | CCCC(=O)C(C)CC (centres undefined) | inactive
16 | CCCCCCC(=O)[O-].[H+] | inactive
17 | COc1cc(C(=O)O)ccc1O | inactive

Row | Structure (SMILES) | odorant receptor agonist call
18 | CCCCCCCO | active
19 | CCCCCCC(C)=O | active
20 | CCCC(=O)C(C)=O | active
21 | CCCCCO | inactive
22 | CC=O | inactive
23 | C=Cc1ccc(O)c(OC)c1 | inactive
24 | CCCCCCCCCS | active
25 | CCC=O | inactive
26 | CCC(C)c1nccnc1OC (centres undefined) | inactive
27 | O=C1CCOc2ccccc21 | active
28 | C=CC(=O)CC | inactive
29 | CCC=CCC=O | inactive
30 | CCCCOC=O | active
31 | CCCCCC(=O)CC | active
32 | C=CCOC(=O)CCCCCC | inactive
33 | O=C(O)CCc1ccccc1 | inactive
34 | CC=CC(=O)C1=C(C)C=CCC1(C)C | inactive

From the M2OR odorant receptor database
